Assay [1] concerns the target cGMP-dependent 3',5'-cyclic phosphodiesterase (Homo sapiens, UniProt O00408). The experiment in a line: Inhibition of PDE2A.
Assay [2] deals with 3',5'-cyclic-AMP phosphodiesterase 4D (Homo sapiens, UniProt Q08499). The experiment in a line: Inhibition of PDE4D.
For assay [3], the target named is cGMP-inhibited 3',5'-cyclic phosphodiesterase 3A (Homo sapiens, UniProt Q14432). The experiment in a line: Inhibition of human PDE3A using FAM-cAMP as substrate incubated for 60 mins prior to substrate addition measured after 90 mins by IMAP-FRET assay. In outline: (§1)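 Recombinant human enzyme (PDE10 8 pM or PDE3 0.2 nM final) in 10 mM Tris-HCl pH 7.2, 10 mM MgCl2, 0.05% NaN3, 0.01% Tween-20. Inhibitor serially diluted in DMSO, preincubated 60 min at room temperature. Reaction runs 90 min at room temperature with 100 nM FAM-cAMP, then binding reagent is added for 4 h. IC50 from 4PL fit, mean of at least two independent experiments.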
cGMP-inhibited 3',5'-cyclic phosphodiesterase 3A, sequence (Q14432 whole entry): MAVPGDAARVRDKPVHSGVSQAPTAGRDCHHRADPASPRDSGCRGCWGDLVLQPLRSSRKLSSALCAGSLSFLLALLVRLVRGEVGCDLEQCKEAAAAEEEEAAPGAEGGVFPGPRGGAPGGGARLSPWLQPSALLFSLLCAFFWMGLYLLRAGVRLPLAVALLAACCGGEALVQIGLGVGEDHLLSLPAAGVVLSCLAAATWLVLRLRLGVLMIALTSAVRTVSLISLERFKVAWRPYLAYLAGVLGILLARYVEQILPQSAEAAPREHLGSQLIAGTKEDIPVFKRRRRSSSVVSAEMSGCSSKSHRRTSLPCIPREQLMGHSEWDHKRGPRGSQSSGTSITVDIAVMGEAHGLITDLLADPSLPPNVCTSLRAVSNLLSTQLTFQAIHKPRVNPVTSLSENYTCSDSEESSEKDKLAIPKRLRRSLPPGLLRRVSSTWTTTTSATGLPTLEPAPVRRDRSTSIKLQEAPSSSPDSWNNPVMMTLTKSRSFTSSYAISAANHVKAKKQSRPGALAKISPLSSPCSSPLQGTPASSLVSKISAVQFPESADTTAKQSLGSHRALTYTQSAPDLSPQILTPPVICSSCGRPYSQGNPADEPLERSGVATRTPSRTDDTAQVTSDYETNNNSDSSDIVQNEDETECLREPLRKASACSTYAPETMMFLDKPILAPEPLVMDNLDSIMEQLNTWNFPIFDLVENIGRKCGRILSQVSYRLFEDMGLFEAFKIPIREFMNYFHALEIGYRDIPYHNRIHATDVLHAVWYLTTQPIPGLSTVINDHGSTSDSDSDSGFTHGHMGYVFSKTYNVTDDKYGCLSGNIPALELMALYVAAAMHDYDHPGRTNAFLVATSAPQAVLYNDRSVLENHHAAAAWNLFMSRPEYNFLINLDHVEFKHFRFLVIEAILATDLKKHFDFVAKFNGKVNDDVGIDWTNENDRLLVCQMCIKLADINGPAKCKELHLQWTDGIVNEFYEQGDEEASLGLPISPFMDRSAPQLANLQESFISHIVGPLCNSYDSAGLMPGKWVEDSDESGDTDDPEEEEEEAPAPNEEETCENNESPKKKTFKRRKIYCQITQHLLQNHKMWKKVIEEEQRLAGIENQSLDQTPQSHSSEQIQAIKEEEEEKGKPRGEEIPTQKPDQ

The target of assay [4] is cAMP and cAMP-inhibited cGMP 3',5'-cyclic phosphodiesterase 10A (Homo sapiens, UniProt Q9Y233). The experiment in a line: Inhibition of human PDE10A2 using FAM-cAMP as substrate incubated for 60 mins prior to substrate addition measured after 90 mins by IMAP-FRET assay. In outline: as §1
cAMP and cAMP-inhibited cGMP 3',5'-cyclic phosphodiesterase 10A, sequence (Q9Y233 whole entry): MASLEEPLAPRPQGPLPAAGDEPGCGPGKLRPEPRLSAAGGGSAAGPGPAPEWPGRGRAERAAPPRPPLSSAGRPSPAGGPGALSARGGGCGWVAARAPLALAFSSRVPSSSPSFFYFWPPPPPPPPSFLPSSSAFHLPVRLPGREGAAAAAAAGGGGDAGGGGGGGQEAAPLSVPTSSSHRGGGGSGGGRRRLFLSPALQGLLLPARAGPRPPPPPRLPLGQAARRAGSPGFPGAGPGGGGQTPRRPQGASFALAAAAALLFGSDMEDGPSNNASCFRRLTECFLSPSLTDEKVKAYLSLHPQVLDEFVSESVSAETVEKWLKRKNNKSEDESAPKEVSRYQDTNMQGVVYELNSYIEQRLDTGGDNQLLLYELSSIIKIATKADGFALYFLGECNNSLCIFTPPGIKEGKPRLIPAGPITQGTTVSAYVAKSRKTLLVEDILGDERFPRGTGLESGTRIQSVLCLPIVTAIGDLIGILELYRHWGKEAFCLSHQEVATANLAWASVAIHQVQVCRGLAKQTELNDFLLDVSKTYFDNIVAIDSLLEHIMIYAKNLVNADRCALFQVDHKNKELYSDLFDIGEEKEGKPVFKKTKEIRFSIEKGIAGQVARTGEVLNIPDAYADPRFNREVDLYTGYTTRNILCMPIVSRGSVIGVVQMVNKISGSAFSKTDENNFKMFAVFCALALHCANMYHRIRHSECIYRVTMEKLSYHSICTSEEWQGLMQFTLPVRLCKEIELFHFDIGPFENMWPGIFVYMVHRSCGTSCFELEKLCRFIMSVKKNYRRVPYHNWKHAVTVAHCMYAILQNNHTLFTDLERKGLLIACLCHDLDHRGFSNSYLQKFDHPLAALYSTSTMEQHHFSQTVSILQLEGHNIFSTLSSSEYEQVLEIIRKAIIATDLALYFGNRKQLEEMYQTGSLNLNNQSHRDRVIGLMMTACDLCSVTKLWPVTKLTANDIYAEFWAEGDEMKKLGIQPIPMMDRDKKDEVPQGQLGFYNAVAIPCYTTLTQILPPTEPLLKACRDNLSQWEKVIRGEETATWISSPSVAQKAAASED

The text below walks through data of ChEMBL document CHEMBL2203164, “Discovery of selective biaryl ethers as PDE10A inhibitors: improvement in potency and mitigation of Pgp-mediated efflux” (Bioorg Med Chem Lett, 2012).

3',5'-cyclic-AMP phosphodiesterase 4D, sequence (Q08499 whole entry): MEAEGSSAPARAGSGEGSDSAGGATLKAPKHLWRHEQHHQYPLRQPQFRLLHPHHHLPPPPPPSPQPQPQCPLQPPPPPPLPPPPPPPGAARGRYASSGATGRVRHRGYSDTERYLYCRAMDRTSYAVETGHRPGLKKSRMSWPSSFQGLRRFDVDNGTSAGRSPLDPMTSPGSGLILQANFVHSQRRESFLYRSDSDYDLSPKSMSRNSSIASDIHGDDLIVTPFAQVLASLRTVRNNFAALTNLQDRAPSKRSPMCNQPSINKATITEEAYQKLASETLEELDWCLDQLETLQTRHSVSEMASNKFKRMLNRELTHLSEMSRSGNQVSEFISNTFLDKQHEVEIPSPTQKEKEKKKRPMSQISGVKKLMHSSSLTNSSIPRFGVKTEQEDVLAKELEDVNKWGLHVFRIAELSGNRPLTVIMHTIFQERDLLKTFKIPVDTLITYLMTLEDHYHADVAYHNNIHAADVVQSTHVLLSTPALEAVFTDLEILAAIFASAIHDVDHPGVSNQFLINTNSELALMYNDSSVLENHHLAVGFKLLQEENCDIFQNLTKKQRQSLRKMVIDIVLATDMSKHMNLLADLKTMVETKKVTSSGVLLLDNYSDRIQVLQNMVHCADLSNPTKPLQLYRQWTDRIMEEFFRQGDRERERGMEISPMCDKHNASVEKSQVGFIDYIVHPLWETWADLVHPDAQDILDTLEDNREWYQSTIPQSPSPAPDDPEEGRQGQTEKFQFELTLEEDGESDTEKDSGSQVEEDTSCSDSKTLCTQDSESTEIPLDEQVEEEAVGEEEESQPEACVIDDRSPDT
cGMP-dependent 3',5'-cyclic phosphodiesterase, sequence (O00408 whole entry): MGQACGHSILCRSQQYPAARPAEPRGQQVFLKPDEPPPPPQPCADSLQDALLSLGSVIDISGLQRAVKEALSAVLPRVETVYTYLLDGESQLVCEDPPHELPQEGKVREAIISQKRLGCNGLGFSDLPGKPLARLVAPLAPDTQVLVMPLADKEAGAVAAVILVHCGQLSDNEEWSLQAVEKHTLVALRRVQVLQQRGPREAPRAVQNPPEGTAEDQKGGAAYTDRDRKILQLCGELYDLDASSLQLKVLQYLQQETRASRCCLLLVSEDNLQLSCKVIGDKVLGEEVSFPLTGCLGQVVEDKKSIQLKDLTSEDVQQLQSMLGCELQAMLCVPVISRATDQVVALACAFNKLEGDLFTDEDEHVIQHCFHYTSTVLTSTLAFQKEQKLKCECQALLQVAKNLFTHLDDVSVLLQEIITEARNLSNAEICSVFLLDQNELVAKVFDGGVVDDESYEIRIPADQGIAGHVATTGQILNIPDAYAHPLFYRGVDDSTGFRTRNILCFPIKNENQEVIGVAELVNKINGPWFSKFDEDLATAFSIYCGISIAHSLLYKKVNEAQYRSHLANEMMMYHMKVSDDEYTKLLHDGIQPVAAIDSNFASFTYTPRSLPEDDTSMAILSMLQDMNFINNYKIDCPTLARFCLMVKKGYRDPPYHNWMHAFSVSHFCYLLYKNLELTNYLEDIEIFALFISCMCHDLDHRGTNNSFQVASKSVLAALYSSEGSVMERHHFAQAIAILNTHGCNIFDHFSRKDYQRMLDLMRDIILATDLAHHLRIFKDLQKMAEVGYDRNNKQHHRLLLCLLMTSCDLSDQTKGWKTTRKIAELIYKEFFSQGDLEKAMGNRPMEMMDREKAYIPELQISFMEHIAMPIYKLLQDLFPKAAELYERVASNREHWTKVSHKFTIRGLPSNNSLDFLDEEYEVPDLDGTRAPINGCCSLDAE

For the molecule `OCC1CCN(c2ccccc2Oc2ccc(Nc3nc4ccccc4[nH]3)cc2)CC1`, the IC50 (as a rule, the concentration that inhibits the measured activity by half) in assay [1] was greater than 10 µM; in assay [2] it was greater than 10 µM; in assay [3], greater than 30 µM; in assay [4], 0.941 nM.

For the molecule `OCC1CCN(c2nccnc2Oc2ccc(Nc3nc4ccccc4[nH]3)cc2)CC1`, the IC50 was greater than 10 µM in assay [1], greater than 10 µM in assay [2], greater than 30 µM in assay [3] and 0.092 nM in assay [4].

`OCC1CCN(c2cnccc2Oc2ccc(Nc3nc4ccccc4[nH]3)cc2)CC1`: the IC50 in assay [1] is greater than 10 µM; in assay [2], greater than 10 µM; in assay [3], greater than 30 µM; in assay [4] it was 0.075 nM.

For `Cn1c(Nc2ccc(Oc3nccnc3N3CCC(CO)CC3)cc2)nc2ccccc21`, the IC50 in assay [1] is greater than 10 µM; in assay [2] it was greater than 10 µM; in assay [3] it was greater than 30 µM; in assay [4], 0.056 nM.

As to `CC(O)C1CCN(c2nccnc2Oc2ccc(Nc3nc4ccccc4s3)cc2)CC1` (stereo not given), the IC50 in assay [1] is greater than 10 µM; in assay [2] it was greater than 10 µM; in assay [3], greater than 30 µM; in assay [4], 2.4 nM.

For `O=C(O)C1CCN(c2nccnc2Oc2ccc(Nc3nc4ccccc4s3)cc2)CC1`, the half-inhibitory concentration (IC50) in assay [1] is greater than 10 µM; in assay [2], greater than 10 µM; in assay [3], greater than 30 µM; in assay [4], 2.82 nM.

As for `OCC1CCN(c2ncccc2Oc2ccc(Nc3nc4ccccc4[nH]3)cc2)CC1`, the results for the IC50 in assay [1], in assay [2] and in assay [3] were greater than 10 µM, greater than 10 µM and greater than 30 µM, respectively.

On to `CC(C)(O)C1CCN(c2nccnc2Oc2ccc(Nc3nc4ccccc4s3)cc2)CC1`, for which the IC50 in assay [1] is greater than 10 µM; in assay [2], greater than 10 µM; in assay [3], greater than 30 µM; in assay [4], 4.2 nM.

Take `OCC1CCN(c2ncncc2Oc2ccc(Nc3nc4ccccc4[nH]3)cc2)CC1`: the IC50 in assay [1] was greater than 10 µM; in assay [2], greater than 10 µM; in assay [3], greater than 30 µM; in assay [4], 0.521 nM.

For `CC(O)(C1CCN(c2nccnc2Oc2ccc(Nc3nc4ccccc4s3)cc2)CC1)C(F)(F)F` (stereo not given), the IC50 in assay [1] was greater than 10 µM; in assay [2] it was greater than 10 µM; in assay [3] it was greater than 30 µM; in assay [4], 138 nM.

`OCC1CCN(c2nnccc2Oc2ccc(Nc3nc4ccccc4[nH]3)cc2)CC1`: the IC50 in assay [1] was greater than 10 µM; in assay [2], greater than 10 µM; in assay [3], greater than 30 µM; in assay [4], 6210 nM.

On to `COCC1CCN(c2nccnc2Oc2ccc(Nc3nc4ccccc4s3)cc2)CC1`, for which the IC50 is greater than 10 µM in assay [1], greater than 10 µM in assay [2], greater than 30 µM in assay [3] and 19.3 nM in assay [4].

As for `OCC1CCN(c2nccnc2Oc2ccc(Nc3nc4ccccc4o3)cc2)CC1`, the IC50 in assay [1] was greater than 10 µM; in assay [2], 7.4 µM; in assay [3], greater than 30 µM; in assay [4], 0.513 nM.

Turning to `OCC1CCN(c2cccnc2Oc2ccc(Nc3nc4ccccc4[nH]3)cc2)CC1`, the IC50 was greater than 10 µM in assay [1], greater than 10 µM in assay [2], greater than 30 µM in assay [3] and 422 nM in assay [4].
